From ChEMBL document CHEMBL4813982, “Novel pyrazolo[4,3-d]pyrimidine microtubule targeting agents (MTAs): Synthesis, structure-activity relationship, in vitro and in vivo evaluation as antitumor agents” (Bioorg Med Chem Lett, 2021)
The source made the active and inactive calls. The rule behind the calls is not given here.

Key:
OVCAR-3 = assay: Growth inhibition of human OVCAR-3 cells incubated for 48 hrs by sulforhodamine B assay; format: functional
[1] = Resistance ratio of IC50 for antiproliferative activity against human NCI/ADR-RES cells expressing Pgp to IC50 for antiproliferative activity against human OVCAR-8 cells; format: functional
How it was run: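 Resistance ratio: IC50 in Pgp-overexpressing NCI/ADR-RES cells divided by IC50 in parental OVCAR-8 cells.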

MCF7 [2] = assay: Antitumor activity against human MCF7 cells expressing TUBB3 xenografted in athymic mouse assessed as reduction in tumor growth at 30 mg/kg administered twice in a week; format: functional, organism-based
How it was run: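 βIII-tubulin-overexpressing MCF-7 cells in Matrigel implanted into mammary fat pad #4 of 8-week-old female athymic mice. […] Tumor volumes measured over time and analysed by two-way repeated-measures ANOVA. Body weight change at day 41 analysed by one-way ANOVA. n = 7 control, 8 per treated group.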

MCF7 [3] = assay: Antiproliferative activity against human MCF7 cells; format: functional, cell-based
NCI/ADR-RES [4] = assay: Antiproliferative activity against human NCI/ADR-RES cells overexpressing Pgp; format: functional, cell-based
TK-10 = assay: Growth inhibition of human TK-10 cells incubated for 48 hrs by sulforhodamine B assay; format: functional
[5] = Toxicity in athymic mouse xenografted with human MCF7 cells expressing TUBB3 assessed as effect on body weight at 30 mg/kg administered twice in a week; format: organism-based; details: in vivo
How it was run: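 MCF-7 TUBB3 cells (10^7 in 100 uL Matrigel) implanted into mammary fat pad #4 of 8-week-old female athymic mice. Dosing was 30 mg/kg twice weekly. Body weight was expressed as percent change at day 41 versus starting weight and analysed by one-way ANOVA, n = 8.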

T47D = assay: Growth inhibition of human T47D cells incubated for 48 hrs by sulforhodamine B assay; format: functional
SF-268 = assay: Growth inhibition of human SF-268 cells incubated for 48 hrs by sulforhodamine B assay; format: functional
CAKI-1 = assay: Growth inhibition of human CAKI-1 cells incubated for 48 hrs by sulforhodamine B assay; format: functional
SN12C = assay: Growth inhibition of human SN12C cells incubated for 48 hrs by sulforhodamine B assay; format: functional
OVCAR-5 = assay: Growth inhibition of human OVCAR-5 cells incubated for 48 hrs by sulforhodamine B assay; format: functional
NCI-H226 = assay: Growth inhibition of human NCI-H226 cells incubated for 48 hrs by sulforhodamine B assay; format: functional
MCF7 [6] = assay: Antiproliferative activity against human MCF7 cells expressing TUBB3; format: functional, cell-based
NCI-H23 = assay: Growth inhibition of human NCI-H23 cells incubated for 48 hrs by sulforhodamine B assay; format: functional
NCI-H522 = assay: Growth inhibition of human NCI-H522 cells incubated for 48 hrs by sulforhodamine B assay; format: functional
Malme-3M = assay: Growth inhibition of human Malme-3M cells incubated for 48 hrs by sulforhodamine B assay; format: functional
SK-MEL-5 = assay: Growth inhibition of human SK-MEL-5 cells incubated for 48 hrs by sulforhodamine B assay; format: functional
PC-3 = assay: Growth inhibition of human PC-3 cells incubated for 48 hrs by sulforhodamine B assay; format: functional
NCI-H460 = assay: Growth inhibition of human NCI-H460 cells incubated for 48 hrs by sulforhodamine B assay; format: functional
SK-OV-3 = assay: Growth inhibition of human SK-OV-3 cells incubated for 48 hrs by sulforhodamine B assay; format: functional
LOX IMVI = assay: Growth inhibition of human LOX IMVI cells incubated for 48 hrs by sulforhodamine B assay; format: functional
OVCAR-8 [7] = assay: Growth inhibition of human OVCAR-8 cells incubated for 48 hrs by sulforhodamine B assay; format: functional
SR = assay: Growth inhibition of human SR cells incubated for 48 hrs by sulforhodamine B assay; format: functional
MCF7 [8] = assay: Potency index, ratio of EC50 of paclitaxel to EC50 of compound for antiproliferative activity against human MCF7 cells; format: functional
HL-60(TB) = assay: Growth inhibition of human HL-60(TB) cells incubated for 48 hrs by sulforhodamine B assay; format: functional
EKVX = assay: Growth inhibition of human EKVX cells incubated for 48 hrs by sulforhodamine B assay; format: functional
Tubulin (Homo sapiens) [9] = biological target: T1, Tubulin (Homo sapiens) (UniProt P68371+Q9H4B7+P0DPH7+P68366+Q13509+Q71U36+P04350+Q3ZCM7+P07437+P68363+Q9BQE3+Q6PEY2+Q13885+Q9BVA1+Q9BUF5); assay: Inhibition of [3H]colchicine binding to tubulin (unknown origin) at 0.5 uM relative to control; format: protein-complex assay
NCI/ADR-RES [10] = assay: Growth inhibition of human NCI/ADR-RES cells incubated for 48 hrs by sulforhodamine B assay; format: functional
Hs-578T = assay: Growth inhibition of human HS-578T cells incubated for 48 hrs by sulforhodamine B assay; format: functional
[11] = Resistance ratio of EC50 for antiproliferative activity against human MCF7 cells expressing TUBB3 to EC50 for antiproliferative activity against human MCF7 cells; format: functional
How it was run: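 Resistance ratio: EC50 in MCF-7 cells overexpressing βIII-tubulin divided by EC50 in parental wild-type MCF-7 cells.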

DU-145 = assay: Growth inhibition of human DU-145 cells incubated for 48 hrs by sulforhodamine B assay; format: functional
UACC-257 = assay: Growth inhibition of human UACC-257 cells incubated for 48 hrs by sulforhodamine B assay; format: functional
SW-620 = assay: Growth inhibition of human SW-620 cells incubated for 48 hrs by sulforhodamine B assay; format: functional
MDA-MB-468 = assay: Growth inhibition of human MDA-MB-468 cells incubated for 48 hrs by sulforhodamine B assay; format: functional
Tubulin (Homo sapiens) [12] = biological target: T1, Tubulin (Homo sapiens); assay: Inhibition of [3H]colchicine binding to tubulin (unknown origin) at 5 uM relative to control; format: protein-complex assay
Tubulin = assay: Inhibition of tubulin assembly (unknown origin); format: protein-complex assay, Homo sapiens
HCC 2998 = assay: Growth inhibition of human HCC 2998 cells incubated for 48 hrs by sulforhodamine B assay; format: functional
U-251 = assay: Growth inhibition of human U-251 cells incubated for 48 hrs by sulforhodamine B assay; format: functional
SK-MEL-28 = assay: Growth inhibition of human SK-MEL-28 cells incubated for 48 hrs by sulforhodamine B assay; format: functional
MCF7 [13] = assay: Growth inhibition of human MCF7 cells incubated for 48 hrs by sulforhodamine B assay; format: functional
IGROV-1 = assay: Growth inhibition of human IGROV-1 cells incubated for 48 hrs by sulforhodamine B assay; format: functional
MDA-MB-231 = assay: Growth inhibition of human MDA-MB-231 cells incubated for 48 hrs by sulforhodamine B assay; format: functional
HCT-15 = assay: Growth inhibition of human HCT-15 cells incubated for 48 hrs by sulforhodamine B assay; format: functional
A549 = assay: Growth inhibition of human A549 cells incubated for 48 hrs by sulforhodamine B assay; format: functional
COLO 205 = assay: Growth inhibition of human COLO 205 cells incubated for 48 hrs by sulforhodamine B assay; format: functional
OVCAR-4 = assay: Growth inhibition of human OVCAR-4 cells incubated for 48 hrs by sulforhodamine B assay; format: functional
RXF 393 = assay: Growth inhibition of human RXF 393 cells incubated for 48 hrs by sulforhodamine B assay; format: functional
A498 = assay: Growth inhibition of human A498 cells incubated for 48 hrs by sulforhodamine B assay; format: functional
ACHN = assay: Growth inhibition of human ACHN cells incubated for 48 hrs by sulforhodamine B assay; format: functional
SNB-75 = assay: Growth inhibition of human SNB-75 cells incubated for 48 hrs by sulforhodamine B assay; format: functional
HCT-116 = assay: Growth inhibition of human HCT-116 cells incubated for 48 hrs by sulforhodamine B assay; format: functional
HOP-62 = assay: Growth inhibition of human HOP-62 cells incubated for 48 hrs by sulforhodamine B assay; format: functional
MOLT-4 = assay: Growth inhibition of human MOLT-4 cells incubated for 48 hrs by sulforhodamine B assay; format: functional
MDA-MB-435 = assay: Growth inhibition of human MDA-MB-435 cells incubated for 48 hrs by sulforhodamine B assay; format: functional
M14 = assay: Growth inhibition of human M14 cells incubated for 48 hrs by sulforhodamine B assay; format: functional
786-0 = assay: Growth inhibition of human 786-0 cells incubated for 48 hrs by sulforhodamine B assay; format: functional
CCRF-CEM = assay: Growth inhibition of human CCRF-CEM cells incubated for 48 hrs by sulforhodamine B assay; format: functional
SF-539 = assay: Growth inhibition of human SF-539 cells incubated for 48 hrs by sulforhodamine B assay; format: functional
SK-MEL-2 = assay: Growth inhibition of human SK-MEL-2 cells incubated for 48 hrs by sulforhodamine B assay; format: functional
HCT-29 = assay: Growth inhibition of […] incubated for 48 hrs by sulforhodamine B assay; format: functional
KM12 = assay: Growth inhibition of human KM12 cells incubated for 48 hrs by sulforhodamine B assay; format: functional
SNB-19 = assay: Growth inhibition of human SNB-19 cells incubated for 48 hrs by sulforhodamine B assay; format: functional
K562 = assay: Growth inhibition of human K562 cells incubated for 48 hrs by sulforhodamine B assay; format: functional
MCF7 [14] = assay: Potency index, ratio of EC50 of paclitaxel to EC50 of compound for antiproliferative activity against human MCF7 cells expressing TUBB3; format: functional
OVCAR-8 [15] = assay: Antiproliferative activity against human OVCAR-8 cells; format: functional, cell-based
HOP-92 = assay: Growth inhibition of human HOP-92 cells incubated for 48 hrs by sulforhodamine B assay; format: functional
SF-295 = assay: Growth inhibition of human SF-295 cells incubated for 48 hrs by sulforhodamine B assay; format: functional
UACC-62 = assay: Growth inhibition of human UACC-62 cells incubated for 48 hrs by sulforhodamine B assay; format: functional
NCI-H322M = assay: Growth inhibition of human NCI-H322M cells incubated for 48 hrs by sulforhodamine B assay; format: functional
UO-31 = assay: Growth inhibition of human UO-31 cells incubated for 48 hrs by sulforhodamine B assay; format: functional
BT-549 = assay: Growth inhibition of human BT-549 cells incubated for 48 hrs by sulforhodamine B assay; format: functional
RPMI-8226 = assay: Growth inhibition of human RPMI-8226 cells incubated for 48 hrs by sulforhodamine B assay; format: functional

## COc1ccc(N(C)c2nc(Cl)nc3cnn(C)c23)cc1
OVCAR-3
  GI50: 6.37 nM
[1]
  Ratio IC50: 0.55
MCF7 [2]
  TGI: Active
MCF7 [3]
  EC50: 2 nM
NCI/ADR-RES [4]
  IC50: 5 nM
TK-10
  GI50: 16.3 nM
[5]
  Activity: Non-Toxic
T47D
  GI50: 16.4 nM
SF-268
  GI50: 12.2 nM
CAKI-1
  GI50: 15.7 nM
SN12C
  GI50: 15.8 nM
OVCAR-5
  GI50: 11.8 nM
NCI-H226
  GI50: 9.49 nM
MCF7 [6]
  EC50: 3.3 nM
NCI-H23
  GI50: 11.9 nM
NCI-H522
  GI50: 14.4 nM
Malme-3M
  GI50: 12.1 nM
SK-MEL-5
  GI50: 14.6 nM
PC-3
  GI50: 10.7 nM
NCI-H460
  GI50: 4.52 nM
SK-OV-3
  GI50: 13.9 nM
LOX IMVI
  GI50: 8.53 nM
OVCAR-8 [7]
  GI50: 14.7 nM
SR
  GI50: 9.64 nM
MCF7 [8]
  Ratio EC50: 100
HL-60(TB)
  GI50: 11.2 nM
EKVX
  GI50: 15.5 nM
Tubulin (Homo sapiens) [9]
  inhibition: 68%
NCI/ADR-RES [10]
  GI50: 8.24 nM
Hs-578T
  GI50: 11.2 nM
[11]
  Ratio EC50: 1.1
DU-145
  GI50: 8.89 nM
UACC-257
  GI50: 22.7 nM
SW-620
  GI50: 6.67 nM
MDA-MB-468
  GI50: 9.09 nM
Tubulin (Homo sapiens) [12]
  inhibition: 94%
Tubulin
  IC50: 450 nM
HCC 2998
  GI50: 23.6 nM
U-251
  GI50: 7.97 nM
SK-MEL-28
  GI50: 17 nM
MCF7 [13]
  GI50: 10.8 nM
IGROV-1
  GI50: 13.3 nM
MDA-MB-231
  GI50: 14.3 nM
HCT-15
  GI50: 5.14 nM
A549
  GI50: 12.7 nM
COLO 205
  GI50: 9.78 nM
OVCAR-4
  GI50: 12.9 nM
RXF 393
  GI50: 8.75 nM
A498
  GI50: 13.4 nM
ACHN
  GI50: 8.4 nM
SNB-75
  GI50: 10.8 nM
HCT-116
  GI50: 9.07 nM
HOP-62
  GI50: 15.4 nM
MOLT-4
  GI50: 19.9 nM
MDA-MB-435
  GI50: 3.9 nM
M14
  GI50: 10.6 nM
786-0
  GI50: 13.2 nM
CCRF-CEM
  GI50: 9.96 nM
SF-539
  GI50: 8.76 nM
SK-MEL-2
  GI50: 21 nM
HCT-29
  GI50: 7.6 nM
KM12
  GI50: 10.8 nM
SNB-19
  GI50: 13.9 nM
K562
  GI50: 6.46 nM
MCF7 [14]
  Ratio EC50: 600
OVCAR-8 [15]
  IC50: 9 nM
HOP-92
  GI50: 16 nM
SF-295
  GI50: 11.4 nM
UACC-62
  GI50: 15.9 nM
NCI-H322M
  GI50: 14.1 nM
UO-31
  GI50: 10 nM
BT-549
  GI50: 24.1 nM
RPMI-8226
  GI50: 15.3 nM

## COc1ccc(N(C)c2nc(Cl)nc3cnn(C)c23)cc1F
[1]
  Ratio IC50: 0.77
MCF7 [3]
  EC50: 1.7 nM
NCI/ADR-RES [4]
  IC50: 7 nM
MCF7 [6]
  EC50: 2.6 nM
MCF7 [8]
  Ratio EC50: 100
Tubulin (Homo sapiens) [9]
  inhibition: 77%
[11]
  Ratio EC50: 1.6
Tubulin (Homo sapiens) [12]
  inhibition: 97%
Tubulin
  IC50: 740 nM
MCF7 [14]
  Ratio EC50: 600
OVCAR-8 [15]
  IC50: 9 nM
